Experiments:
P388 [1] = experiment: In vivo antitumor activity against mouse P388 cells allografted in BDF/CDF mouse assessed as host survival time at 0.25 mg/kg, ip administered on days 1 to 9 relative to control; format: functional; settings: route intraperitoneal
Outline: (§1)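 P-388 lymphocytic leukemia, 10⁶ cells injected ip into BDF or CDF mice on day 0; drug given ip daily on days 1-9 at the stated dose. Read-out T/C: average survival time of treated mice as percent of untreated controls. Assays run by NCI Drug Research and Development Program.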

P388 [2] = experiment: In vivo antitumor activity against mouse P388 cells allografted in BDF/CDF mouse assessed as host survival time at 1 mg/kg, ip administered on days 1 to 9 relative to control; format: functional; settings: route intraperitoneal; outline: as §1
Rattus norvegicus [3] = species on record: Rattus norvegicus; experiment: Cardiotoxicity in rat ECG model relative to adriamycin; settings: in vivo
P388 [4] = experiment: In vivo antitumor activity against mouse P388 cells allografted in BDF/CDF mouse assessed as host survival time at 0.5 mg/kg, ip administered on days 1 to 9 relative to control; format: functional; settings: route intraperitoneal; outline: as §1
P388 [5] = experiment: In vivo antitumor activity against mouse P388 cells allografted in BDF/CDF mouse assessed as host survival time at 4 mg/kg, ip administered on days 1 to 9 relative to control; format: functional; settings: route intraperitoneal; outline: as §1
Rattus norvegicus [6] = species on record: Rattus norvegicus; experiment: Cardiotoxicity in rat ECG model; settings: in vivo
P388 [7] = experiment: In vivo antitumor activity against mouse P388 cells allografted in BDF/CDF mouse assessed as host survival time at 8 mg/kg, ip administered on days 1 to 9 relative to control; format: functional; settings: route intraperitoneal; outline: as §1
P388 [8] = experiment: In vivo antitumor activity against mouse P388 cells allografted in BDF/CDF mouse assessed as host survival time at 0.125 mg/kg, ip administered on days 1 to 9 relative to control; format: functional; settings: route intraperitoneal; outline: as §1
[9] = Dissociation constant, pKa of Ar-COOH group of the compound; format: physicochemical
[10] = Partition coefficient, log P of the compound; format: physicochemical; settings: octanol/water
Calf thymus DNA = experiment: Binding affinity to calf thymus DNA assessed as change in melting temperature at 5 uM by spectrophotometer analysis; format: nucleic-acid assay; settings: Bos taurus
Outline: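 Drug dissolved in Me2SO, diluted with buffer, then mixed with calf thymus DNA. Final mix: 0.01 M phosphate pH 7, 5×10^-5 M DNA, 5×10^-6 M drug, 10^-5 M EDTA, 5% Me2SO. Absorbance at 259 nm recorded every 30 s while heating at 18 °C/h. Tm is the midpoint of the corrected curve; the shift is taken against DNA alone.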

P388 [11] = experiment: In vivo antitumor activity against mouse P388 cells allografted in BDF/CDF mouse assessed as host survival time at 2 mg/kg, ip administered on days 1 to 9 relative to control; format: functional; settings: route intraperitoneal; outline: as §1
P388 [12] = experiment: In vivo antitumor activity against mouse P388 cells allografted in BDF/CDF mouse assessed as host survival time at 16 mg/kg, ip administered on days 1 to 9 relative to control; format: functional; settings: route intraperitoneal; outline: as §1
L1210 [13] = experiment: Inhibition of RNA synthesis in mouse L1210 cells; format: functional; settings: read-out: ED50 (the source's name)
L1210 [14] = experiment: Inhibition of DNA synthesis in mouse L1210 cells; format: functional; settings: read-out: ED50 (the source's name)
[15] = Half life in 0.01 M phosphate buffer at 10 uM at pH 7.4 at 50 degC; format: physicochemical
Outline: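 Drug at 1×10^-5 M in 0.01 M phosphate, pH 7.4, 50 °C, no DNA. Absorbance followed continuously for 3 h at a drug-specific wavelength (345 or 259 nm). Buffer baseline subtracted. Data fit to A = ΣA0 + c·e^(-kt), with ΣA0 the absorbance of daunorubicin plus the […], and t1/2 derived from the fit.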

Row | Structure (SMILES) | T/C (P388 [1]) [%] | T/C (P388 [2]) [%] | Ratio (Rattus norvegicus [3]) | T/C (P388 [4]) [%] | T/C (P388 [5]) [%] | MCCD (Rattus norvegicus [6]) | T/C (P388 [7]) [%] | T/C (P388 [8]) [%] | pKa [9] | logP [10] | ΔTm (Calf thymus DNA) [°C] | T/C (P388 [11]) [%] | T/C (P388 [12]) [%] | EC50 (L1210 [13]) [µM] | EC50 (L1210 [14]) [µM] | half-life at 10 µM [15] [h]
1 | COc1cccc2c1C(=O)c1c(O)c3c(c(O)c1C2=O)C[C@@](O)(/C(C)=N/NC(=O)c1ccc(O)cc1)C[C@@H]3O[C@H]1C[C@H](N)[C@H](O)[C@H](C)O1.Cl | 111 | 145 | 1.5 | 157 | 161 | 20 mg/kg | 181 | 115 | 4.52 | 0.37 | 11.5 | 160 | 111 | 1.9 | 3.6 | –
2 | COc1cccc2c1C(=O)c1c(O)c3c(c(O)c1C2=O)C[C@@](O)(/C(CO)=N/NC(=O)c1ccccc1)C[C@@H]3O[C@H]1C[C@H](N)[C@H](O)[C@H](C)O1.Cl | 99 | 154 | 2.4 | 126 | 172 | 32 mg/kg | 201 | 103 | 4.19 | 0.52 | 8.9 | 154 | 128 | 8.8 | 14 | –
3 | COc1cccc2c1C(=O)c1c(O)c3c(c(O)c1C2=O)C[C@@](O)(/C(C)=N/NC(=O)c1cccc([N+](=O)[O-])c1)C[C@@H]3O[C@H]1C[C@H](N)[C@H](O)[C@H](C)O1.Cl | 130 | 146 | 2.3 | 130 | 190 | 32 mg/kg | 202 | 125 | 3.46 | 0.76 | 10.5 | 172 | 72 | 2.3 | 3.2 | –
4 | COc1cccc2c1C(=O)c1c(O)c3c(c(O)c1C2=O)C[C@@](O)(/C(C)=N/NC(=O)c1ccccc1)C[C@@H]3O[C@H]1C[C@H](N)[C@H](O)[C@H](C)O1.Cl [ZORUBICIN HYDROCHLORIDE] | 133 | 152 | 1.8 | 140 | 192 | 24 mg/kg | 164 | – | 4.19 | 1.04 | 11.7 | 170 | 112 | 1.2 | 2.2 | 5.4
5 | COc1ccc(C(=O)N/N=C(\C)[C@]2(O)Cc3c(O)c4c(c(O)c3[C@@H](O[C@H]3C[C@H](N)[C@H](O)[C@H](C)O3)C2)C(=O)c2c(OC)cccc2C4=O)cc1.Cl | 129 | 158 | 1.8 | 136 | 211 | 24 mg/kg | 183 | 119 | 4.47 | 1.02 | 10.9 | 174 | 59 | 1.6 | 3.1 | –
6 | COc1cccc2c1C(=O)c1c(O)c3c(c(O)c1C2=O)C[C@@](O)(/C(CO)=N/NC(=O)c1ccc(Cl)c(Cl)c1)C[C@@H]3O[C@H]1C[C@H](N)[C@H](O)[C@H](C)O1.Cl | 125 | 172 | 1.4 | 143 | 202 | 20 mg/kg | 109 | 116 | 3.62 | 1.94 | 5.3 | 154 | 72 | 3.6 | 6.6 | –
7 | COc1cccc2c1C(=O)c1c(O)c3c(c(O)c1C2=O)C[C@@](O)(/C(C)=N/NC(=O)c1ccc(Cl)c(Cl)c1)C[C@@H]3O[C@H]1C[C@H](N)[C@H](O)[C@H](C)O1.Cl | 137 | 166 | 2.8 | 157 | 163 | 40 mg/kg | 81 | 117 | 3.62 | 2.46 | 11 | 175 | 54 | 1.7 | 2.1 | –
8 | COc1cccc2c1C(=O)c1c(O)c3c(c(O)c1C2=O)C[C@@](O)(/C(C)=N/NC(=O)c1ccc(-c2ccccc2)cc1)C[C@@H]3O[C@H]1C[C@H](N)[C@H](O)[C@H](C)O1.Cl | 134 | 157 | 2.8 | 138 | 190 | 40 mg/kg | 98 | 107 | 3.97 | 3 | 10.3 | 163 | 63 | 1 | 1.9 | –
9 | COc1cccc2c1C(=O)c1c(O)c3c(c(O)c1C2=O)C[C@@](O)(C(C)=O)C[C@@H]3O[C@H]1C[C@H](N)[C@H](O)[C@H](C)O1 [DAUNORUBICIN] | 152 | 162 | 1.3 | 167 | 83 | 14 mg/kg | – | – | – | 0.82 | – | 112 | – | 0.23 | 0.48 | –
10 | CCc1ccc(C(=O)N/N=C(\C)[C@]2(O)Cc3c(O)c4c(c(O)c3[C@@H](O[C@H]3C[C@H](N)[C@H](O)[C@H](C)O3)C2)C(=O)c2c(OC)cccc2C4=O)cc1.Cl | 139 | 154 | 1.5 | 148 | 175 | 20 mg/kg | 93 | 111 | 4.35 | 2.06 | 10.5 | 175 | 68 | 1.1 | 2.6 | –
11 | CCCCOc1ccc(C(=O)N/N=C(\C)[C@]2(O)Cc3c(O)c4c(c(O)c3[C@@H](O[C@H]3C[C@H](N)[C@H](O)[C@H](C)O3)C2)C(=O)c2c(OC)cccc2C4=O)cc1.Cl | 143 | 152 | >= 3.4 | 151 | 127 | >= 48 mg kg-1 | 72 | 115 | 4.23 | 2.65 | 10.2 | 179 | 54 | 1.4 | 3.2 | –
12 | COc1cccc2c1C(=O)c1c(O)c3c(c(O)c1C2=O)C[C@@](O)(C(=O)CO)C[C@@H]3O[C@H]1C[C@H](N)[C@H](O)[C@H](C)O1.Cl [DOXORUBICIN HYDROCHLORIDE] | 170 | 193 | 1 | 187 | 77 | 11 mg/kg | – | – | – | 0.3 | 13.4 | 149 | – | 0.67 | 1.5 | –
13 | COc1cccc2c1C(=O)c1c(O)c3c(c(O)c1C2=O)C[C@@](O)(/C(C)=N/NC(=O)c1ccc(N(C)C)cc1)C[C@@H]3O[C@H]1C[C@H](N)[C@H](O)[C@H](C)O1.Cl | 111 | 154 | 0.8 | 154 | 172 | 12 mg/kg | 136 | 94 | 4.97 | 1.22 | 10.7 | 181 | 89 | 2.5 | 2.6 | 9.23

From ChEMBL document CHEMBL3244385, “Antitumor anthracycline antibiotics. Structure-activity and structure-cardiotoxicity relationships of rubidazone analogues” (J Med Chem, 1978)
